Compound activity: PubChem BioAssay, Broad Institute
Only some compounds are listed: those with a hit (about 1.3% of all), similar ones and a draw of the others.
S100A4 MyoIIA = inhibitors of S100A4-myosin IIA peptide binding, primary screen, biochemical, fluorescence polarization, TAMRA-MyoIIA peptide | Protein S100-A4 (Homo sapiens), P26447 | inhibition, % at 10.7 µM | actives 0.14% (n = 360,000) | AID 652163, 2013;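 active = mean inhibition of at least 70% across replicates, with every replicate also reaching that level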
Target sequence (P26447 whole entry, looked up): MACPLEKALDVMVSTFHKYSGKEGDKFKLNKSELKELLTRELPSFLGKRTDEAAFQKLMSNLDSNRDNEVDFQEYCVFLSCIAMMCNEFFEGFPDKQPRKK
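Test system – S100A4 monomer (human) · Compound – single-point compound testing · Schedule – 5 min incubation before reading · Probe or stimulus – TAMRA-labelled myosin IIA heavy-chain peptide probe, 5 nM · Benchmarks – neutral control DMSO, positive control TFP · Medium – Calcium-containing HEPES buffer, pH 7.2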
RAD52 inh = RAD52 DNA annealing inhibitors, primary screen, biochemical, FRET, single point, set 2 | DNA repair protein RAD52 homolog (Homo sapiens), P43351 | recombinant RAD52 DNA annealing, FRET fluorescence | actives 0.46% (n = 360,000) | AID 651710, 2012 | inhibition, % at 18.7 µM;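 active = every replicate showing at least 50% inhibition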
RAD54 inh = inhibitors of human RAD54 branch migration, primary screen, biochemical, fluorescence, single point | RAD54 Holliday junction branch migration, FAM/BHQ fluorescence | inhibition, % at 10.4 µM | actives 0.14% (n = 360,000);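 active = mean normalized replicate activity at least 40 and at least half of replicates scoring 40 or more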;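 also: 0% = median of neutral control wells and 100% = median of positive control wells; inhibitors cause a drop in the FAM fluorescence signal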
Casp6 inh = human caspase-6 inhibitors, primary screen, biochemical, VEID-R110 fluorescence, single point, set 2; P55212; purified caspase-6, Z-VEID-R110 cleavage fluorescence; inhibition, % at 12.5 µM; actives 0.53% (n = 350,000); AID 686996, 2013;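 active = mean inhibition across replicates at least about 35%, with every replicate also reaching that limit, limit read from the data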;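 also: 0% = median of neutral control wells and 100% = no fluorescence left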
Target sequence (P55212 24-179 limits assumed): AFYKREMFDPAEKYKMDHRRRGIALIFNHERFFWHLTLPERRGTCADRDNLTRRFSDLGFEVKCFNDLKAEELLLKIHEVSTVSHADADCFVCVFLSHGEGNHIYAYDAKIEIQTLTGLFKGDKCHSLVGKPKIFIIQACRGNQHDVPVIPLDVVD
Target sequence (P55212 194-293 limits assumed): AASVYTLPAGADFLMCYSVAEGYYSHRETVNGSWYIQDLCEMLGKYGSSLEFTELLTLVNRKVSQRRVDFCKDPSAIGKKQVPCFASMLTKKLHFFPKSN
Xi reactivation = activators of inactive X chromosome reactivation, primary screen, imaging, XiGFP fibroblasts, GFP high-content imaging, set 2; XiGFP mouse fibroblasts, % GFP-positive cells imaging, 3 d; cells co-treated with 5-aza-dC sensitizer; scaled so ellipticine positive control = 100%; activation, % at 7.58 µM; actives 0.055% (n = 360,000); AID 743238, 2013;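 active = mean normalized replicate activation at least 10% and every replicate at or above 10%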;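 also: 0% = median of on-plate neutral control wells and 100% = ellipticine 6 µM median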
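Schedule: 3 d treatment, 15 min room-temperature fixation; system: 68-5-11 XiGFP fibroblast line; buffer or medium: DMEM plus 5-aza-dC sensitizer; control set: ellipticine 6 µM positive control; compound: one concentration, pinned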
MLL AF4-AF9 inh = inhibitors of AF4 peptide binding to AF9, primary screen, biochemical, AlphaScreen, biotin-AF4 peptide, FLAG-AF9, single point. Protein AF-9 (Homo sapiens), P42568. inhibition, % at 10 µM. actives 0.47% (n = 350,000). AID 651704, 2012;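 active = every replicate reaching a set inhibition limit, whatever the replicate mean, cut at about 25% in these data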;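 also: 0% = plate neutral control median and 100% = total signal loss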
* marks the source's active call; other numbers are inactive results; x = no result shown; ! = a repeat was not active.

SMILES	S100A4 MyoIIA	RAD52 inh	RAD54 inh	Casp6 inh	Xi reactivation	MLL AF4-AF9 inh
CCCCN(CC)CCCNC(=O)c1cc2cc3ccc(OC)cc3nc2o1	x	x	42	x	x	x
COCCNC(=O)C[C@H]1CC[C@@H]2[C@H](COC[C@H](O)CN2S(=O)(=O)c2ccccc2C)O1	9	21	5	-7	0	-4
CO[C@@H]1CN(C)C(=O)c2ccc(NC(=O)Cc3ccccc3)cc2OC[C@H](C)N(C(C)=O)C[C@H]1C	16	-4	-3	x	0	1
CC(=O)Nc1nnc(-c2ccc(Cl)s2)o1	-6	-11	-10	0	0	45*
O=C(c1ccc(F)cc1)N1CC(=O)N2[C@H](CO)[C@@H](c3ccc(-c4cccnc4)cc3)[C@H]2C1	28	2	x	2	0	-1
C[C@]12CC[C@H](O)CC1=CCC1C2CC[C@@]2(C)C1CC[C@@H]2NC(=O)[C@@H](N)CO (stereo not given in full)	-2	-1	x	0	0	-6
COc1ccc(N=Nc2ccc(N)nc2N)cc1	13	5	15	3	0	13
Cn1cnc(CCNC(=O)C[C@H]2CC[C@H]3[C@@H](COC[C@@H](O)CN3C(=O)C3CC3)O2)c1	85*	14	5	-1	0	1
O=C(O)c1cc(N2C(=O)C=CC2=O)cc(N2C(=O)C=CC2=O)c1	7	-11	33	61*	0	-12
CCCCCc1ccc(CC(=O)N2CCOCC2)cc1	-3	1	7	50*	0	-4
O=C(COC(=O)c1ccc([N+](=O)[O-])s1)NCc1ccccc1	x	x	-1	x	x	x
Cc1ccc(-c2csc(NS(=O)(=O)c3cccc(F)c3)n2)o1	-4	-75	-4	41*	0	-17
C[C@@H]1CN([C@@H](C)CO)C(=O)c2ccccc2-c2ccccc2CO[C@H]1CN(C)S(=O)(=O)c1cccc(F)c1	5	20	6	4	1	20
O=C(CCOc1ccccc1)N1CCN(S(=O)(=O)c2ccccc2F)CC1	1	-5	-8	48*	0	-1
C[C@@H]1CN([C@H](C)CO)C(=O)c2cc(NC(=O)CCCCCC(=O)Nc3ccccc3N)ccc2O[C@@H]1CN(C)Cc1ccc(C(F)(F)F)cc1	-8	-7	x	-3	0	1
COc1ccc2c(c1)c(CCN1C(=O)c3ccccc3C1=O)cn2C(=O)c1ccco1	5	-18	-2	38*	x	-6
O=C(C1CC1)N1CC(=O)N2[C@H](CO)[C@@H](c3ccc(C#CC4CCCC4)cc3)[C@@H]2C1	-1	9	x	0	0	2
O=S(=O)(c1ccc(-c2ccccc2)cc1)N1[C@@H]2CNC[C@H]1C2c1ccc(-c2ccccc2)cc1 (stereo not given in full)	x	x	x	x	0	x
C[C@@H]1CCCCO[C@@H](CN(C)CC2CCCCC2)[C@@H](C)CN([C@@H](C)CO)C(=O)c2cc(NS(=O)(=O)c3ccc(F)cc3)ccc2O1	1	48	5	-2	0	4
C/C=C/c1ccc([C@H]2[C@@H](CO)N3CCCCN(S(=O)(=O)c4ccc(OC)cc4)C[C@H]23)cc1	-1	60*	-5	1	0	6
COc1ccc(CN(C)C[C@@H]2OCCCC[C@H](C)Oc3ccc(NS(=O)(=O)c4cn(C)cn4)cc3C(=O)N([C@@H](C)CO)C[C@H]2C)cc1	110*	20	-3	0	-1	-8
Cn1c(CSCCOc2ccccc2)n[nH]c1=S	-1	-15	-19	45*	0	0
Cc1ccc(-c2ccc(C(=O)O)o2)cc1Cl	9	-12	13	-1	0	27*
CC(NC(=O)CN1c2cccc3cccc(c23)S1(=O)=O)c1ccc(S(N)(=O)=O)cc1 (stereo not given)	-2	-13	-3	56*	0	7
COc1ccc2c3c(n(C)c2c1)[C@@H](CO)N(Cc1cccc(Cl)c1)CC31CN(C(C)=O)C1	13	-32	x	x	0	1
SMILES	S100A4 MyoIIA	RAD52 inh	RAD54 inh	Casp6 inh	Xi reactivation	MLL AF4-AF9 inh
O=C(NC(=C(Cl)Cl)S(=O)(=O)c1ccc(Cl)cc1)c1ccccc1	-1	-12	15	39*	0	7
Cc1ccn2c(Nc3ccccc3C)c(-c3ccccn3)nc2c1	-10	28	1	-1	0	x
N#C/C(=C\c1ccc(O)c(O)c1)C(=O)Nc1cccc2ncccc12	-6	0	1	58*	x	11
N#C[C@@H]1[C@H](c2ccc(C3=CCCC3)cc2)[C@@H](CO)N1c1nc(-c2ccccc2)cs1	-1	-19	x	0	0	0
CN(C)CCCN(C(=O)CCc1ccccc1)c1nc2ccc(Br)cc2s1	5	41	6	-3	0	26*
COc1ccc(N=Nc2cc(C)c(O)c(CN3CCCCC3)c2)cc1	-1	-5	-5	2	0	54*
N#Cc1c(Cl)nsc1NN	3	-42	x	22	0	51*
OC[C@H]1[C@H](c2ccc(-c3ccccc3F)cc2)[C@H]2CN(Cc3cccnc3)CCCCN21	3	5	-9	47*	0	6
COCC(=O)Nc1ccc2c(c1)C(=O)N(C)C[C@@H](OC)[C@H](C)CN(C(=O)Cc1ccccn1)[C@@H](C)CO2	3	-22	-4	-1	0	-1
Fc1ccc(-c2ccc(C3[C@@H]4CN(Cc5ccccc5)C[C@H]3N4)cc2)cc1 (stereo not given in full)	9	78*!	x	-2	0	20
Cc1ccc(-c2ccc(C3[C@@H]4CN(Cc5cccnc5)C[C@H]3N4)cc2)cc1 (stereo not given in full)	0	53*!	x	1	0	17
O=C(/C=C/c1ccc(Br)o1)OCc1nc2ccsc2c(=O)[nH]1	13	-38	10	38*	x	x
CO[C@H]1CN(C)C(=O)c2ccc(NC(=O)c3cc(C)on3)cc2OC[C@@H](C)NC[C@H]1C	-10	7	-2	x	0	-6
